Reference: ChEMBL document CHEMBL4184133, “Chemical Constituents and Anti-inflammatory Principles from the Fruits of Forsythia suspensa” (J Nat Prod, 2017)
≈ marks a conversion by molar mass, not a printed value.

How the values were obtained:
Neutrophil [1] = assay: Anti-inflammatory activity in human neutrophils assessed as inhibition of fMLP/CB-induced superoxide anion generation by measuring superoxide dismutase SOD-inhibitable ferricytochrome c reduction incubated for 5 mins before fMLP/CB stimulation for 3 mins by spectrophotometry; format: functional, cell-based
Outline: (§1)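 Same neutrophil preparation. Cells at 6 × 10^5/mL with 0.5 mg/mL ferricytochrome c and 1 mM Ca2+ were equilibrated 2 min at 37 °C and given compound or 0.1% DMSO for 5 min. Cytochalasin B (1 μg/mL) was added, then 100 nM fMLP. A550 was monitored continuously with stirring. Superoxide was calculated from the difference with versus without SOD (100 U/mL) using ε = 21.1/mM/10 mm. IC50 values are mean ± SD, n = 3.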

Neutrophil [2] = assay: Anti-inflammatory activity in human neutrophils assessed as inhibition of fMLP/CB-induced elastase release pre-incubated for 5 mins before fMLP/CB stimulation using MeO-Suc-Ala-Ala-Pro-Val-pnitroanilide as substrate; format: functional, cell-based
Outline: (§2)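 Neutrophils were isolated by dextran sedimentation, Ficoll Hypaque centrifugation and hypotonic lysis of erythrocytes, then held in Ca2+-free HBSS pH 7.4 at 4 °C. Cells at 6 × 10^5/mL with 100 μM substrate were equilibrated 2 min at 37 °C and given compound or 0.1% DMSO vehicle for 5 min. They were activated with 100 nM fMLP plus 0.5 μg/mL cytochalasin B, and A405 was monitored continuously. Release is expressed as percent of the drug-free activated control. Mean ± SD.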

Neutrophil [3] = assay: Anti-inflammatory activity in human neutrophils assessed as inhibition of fMLP/CB-induced superoxide anion generation by measuring superoxide dismutase SOD-inhibitable ferricytochrome c reduction at 10 ug/ml incubated for 5 mins before fMLP/CB stimulation for 3 mins by spectrophotometry; format: functional; outline: as §1
Neutrophil [4] = assay: Anti-inflammatory activity in human neutrophils assessed as inhibition of fMLP/CB-induced elastase release at 10 ug/ml pre-incubated for 5 mins before fMLP/CB stimulation using MeO-Suc-Ala-Ala-Pro-Val-pnitroanilide as substrate; format: functional; outline: as §2

SMILES | IC50 (Neutrophil [1]) | IC50 (Neutrophil [2]) | inhibition (Neutrophil [1]) | inhibition at 10 µg/mL (Neutrophil [3]) | inhibition at 10 µg/mL (Neutrophil [4]) | inhibition (Neutrophil [2])
CC(=O)OC1CC[C@]2(C)[C@H]3CC[C@@H]4[C@@H]([C@]5(C)CCC(=O)O5)CC[C@@]4(C)[C@]3(C)CC[C@H]2C1(C)C (stereo partly drawn) | > 10 µg/mL | > 10 µg/mL | – | – | – | –
COc1cc([C@H]2OC[C@H]3[C@@H]2CO[C@@H]3c2ccc(O)c(OC)c2)ccc1O | 1.3 µg/mL (≈ 3.63 µM) | > 10 µg/mL | Dose-dependent effect | > 50% | – | –
COc1cc([C@H]2OC[C@H]3[C@@H]2CO[C@H]3c2ccc(O)c(OC)c2)ccc1O [PINORESINOL] | 3.4 µg/mL (≈ 9.49 µM) | > 10 µg/mL | Dose-dependent effect | > 50% | – | –
COC(C)(C)/C=C/C[C@](C)(O)[C@H]1CC[C@]2(C)C1CC[C@@H]1[C@@]3(C)CC[C@H](OC(C)=O)C(C)(C)[C@@H]3CC[C@]12C (stereo partly drawn) | > 10 µg/mL | > 10 µg/mL | – | – | – | –
C=C1CC[C@H]2[C@@](C)(COC=O)CCC[C@]2(C)[C@H]1CC/C(C)=C\C(=O)O | > 10 µg/mL | > 10 µg/mL | – | – | – | –
C=C1CCC2[C@@](C)(CO)CCC[C@]2(C)[C@H]1CC/C(C)=C/C(=O)O (stereo partly drawn) | 7.4 µg/mL (≈ 23.1 µM) | > 10 µg/mL | Dose-dependent effect | > 50% | – | –
COc1ccc([C@H]2OC[C@@H]3C(=O)OC[C@@H]32)cc1OC | 5.6 µg/mL (≈ 21.2 µM) | > 10 µg/mL | Dose-dependent effect | > 50% | – | –
CC(=O)O[C@H]1CC[C@]2(C)[C@H]3CCC4[C@@H]([C@@](C)(O)CCC=C(C)C)CC[C@@]4(C)[C@]3(C)CC[C@H]2C1(C)C (stereo partly drawn) | > 10 µg/mL | > 10 µg/mL | – | – | – | –
C[C@@H]1O[C@@H](OC[C@H]2O[C@@H](OCCc3ccc(O)c(O)c3)[C@H](O)[C@@H](O)[C@@H]2OC(=O)/C=C/c2ccc(O)c(O)c2)[C@H](O)[C@H](O)[C@H]1O [FORSYTHIASIDE] | 1.4 µg/mL (≈ 2.24 µM) | > 10 µg/mL | Dose-dependent effect | > 50% | – | –
C=C1CC[C@H]2C(C)(C)C(=O)CC[C@]2(C)[C@H]1CC/C(C)=C/C(=O)O | > 10 µg/mL | > 10 µg/mL | – | – | – | –
O=C1C=CC2(O)CC(=O)OC2C1 (stereo not drawn) | > 10 µg/mL | > 10 µg/mL | – | – | – | –
C=C(C)[C@@H]1CC[C@]2(C(=O)O)CC[C@]3(C)C(CCC4[C@@]5(C)C[C@@H](O)[C@H](O)C(C)(C)C5CC[C@]43C)C12 (stereo partly drawn) | 0.8 µg/mL (≈ 1.69 µM) | 1.9 µg/mL (≈ 4.02 µM) | Dose-dependent effect | > 50% | > 50% | Dose-dependent effect
C/C(=C\C(=O)O)CC[C@@]1(C)[C@H](C)CC[C@]2(C)C(C(=O)O)=CCC[C@H]12 | > 10 µg/mL | > 10 µg/mL | – | – | – | –
C/C(=C\C(=O)O)CC[C@H]1C(CO)=CC[C@H]2[C@@](C)(CO)CCC[C@]12C | 8.3 µg/mL (≈ 24.7 µM) | > 10 µg/mL | – | > 50% | – | –
COc1cc(C[C@H]2COC(=O)[C@@H]2Cc2ccc(O)c(OC)c2)ccc1O [MATAIRESINOL] | 4.3 µg/mL (≈ 12 µM) | 7.3 µg/mL (≈ 20.4 µM) | Dose-dependent effect | > 50% | > 50% | Dose-dependent effect
O=C(Cc1ccc(O)cc1)OC[C@H]1CC[C@@H]2C(C(=O)O)=CO[C@@H](O[C@@H]3O[C@H](CO)[C@@H](O)[C@H](O)[C@H]3O)[C@H]12 | > 10 µg/mL | > 10 µg/mL | – | – | – | –
COc1cc([C@H]2OC[C@H]3[C@@H]2CO[C@H]3c2ccc(OC)c(OC)c2)ccc1O [PHILLYGENIN] | 6.4 µg/mL (≈ 17.2 µM) | > 10 µg/mL | Dose-dependent effect | > 50% | – | –
CC(=O)O[C@H]1CC[C@]2(C)[C@H]3CCC4[C@@H]([C@]5(C)CC[C@@H](O)C(C)(C)O5)CC[C@@]4(C)[C@]3(C)CC[C@H]2C1(C)C (stereo partly drawn) | > 10 µg/mL | > 10 µg/mL | – | – | – | –

More lines, main results first:

IC50 (Neutrophil [1]) | IC50 (Neutrophil [2]) | SMILES | inhibition (Neutrophil [1]) | inhibition at 10 µg/mL (Neutrophil [3]) | inhibition at 10 µg/mL (Neutrophil [4]) | inhibition (Neutrophil [2])
> 10 µg/mL | > 10 µg/mL | CC(=O)O[C@H]1CC[C@]2(C)[C@H]3CC=C4[C@@H]5CC(C)(C)CC[C@]5(C(=O)O)CC[C@@]4(C)[C@]3(C)CC[C@H]2C1(C)C [ACETYL OLEANOLIC ACID] | – | – | – | –
> 10 µg/mL | > 10 µg/mL | COC1CC[C@@](C)([C@H]2CC[C@]3(C)[C@@H]2CC[C@@H]2[C@@]4(C)CCC(OC(C)=O)C(C)(C)[C@@H]4CC[C@]23C)O1 (stereo partly drawn) | – | – | – | –
2.5 µg/mL (≈ 7.8 µM) | > 10 µg/mL | C=C1CC[C@H]2[C@@](C)(CO)CCC[C@]2(C)[C@H]1CC/C(C)=C\C(=O)O | – | > 50% | – | –
> 10 µg/mL | > 10 µg/mL | C=C1CC[C@H]2[C@](C)(CO)CCC[C@]2(C)[C@H]1CC/C(C)=C/C(=O)O | – | – | – | –
> 10 µg/mL | > 10 µg/mL | CC1=C(CC/C(C)=C/C(=O)O)[C@@]2(C)CCC[C@@](C)(CO)[C@@H]2CC1=O | – | – | – | –
> 10 µg/mL | > 10 µg/mL | C=C1CC[C@@H]2[C@](C)(CCC[C@@]2(C)C(=O)O)[C@H]1CC/C(C)=C\C(=O)O | – | – | – | –
0.6 µg/mL (≈ 1.31 µM) | 0.8 µg/mL (≈ 1.75 µM) | C[C@H]1[C@H](C)CC[C@]2(C(=O)O)CC[C@]3(C)C(=CC[C@@H]4[C@@]5(C)CC[C@H](O)C(C)(C)[C@@H]5CC[C@]43C)[C@H]12 [URSOLIC ACID] | Dose-dependent effect | > 50% | > 50% | Dose-dependent effect
1.5 µg/mL (≈ 3.23 µM) | 0.9 µg/mL (≈ 1.94 µM) | CNC(=O)c1cc(Oc2ccc(NC(=O)Nc3ccc(Cl)c(C(F)(F)F)c3)cc2)ccn1 [SORAFENIB] | – | – | – | –
